Counter-ions that a name gives are not always drawn. Activity calls are given as the source filed them. No cut-off for these calls is given here. Square brackets hold non-standard residues; d marks the D form. Peptide text beside a SMILES is read from it. * marks the point of attachment. Fmoc = O=C(OCC1c2ccccc2-c2ccccc21)*; Palmitoyl = CCCCCCCCCCCCCCCC(=O)*; Cha = N[C@@H](CC1CCCCC1)C(=O)O; AMC = Cc1cc(=O)oc2cc(N*)ccc12; Sar = CNCC(=O)O
Legend:
[1] = Metabolic stability in rat serum assessed as half life at pH 7.5; assay type: ADME, cell-free
Outline: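 Peptide (final 20 µM) was incubated in 25% rat serum with 0.1 M Tris-HCl pH 7.5 at 37 °C, serum pre-warmed 10 min. Aliquots taken up to 8 h were quenched with 15% TCA in 40% isopropanol, held 15 min at -20 °C and centrifuged. Intact peptide was measured by reversed-phase HPLC peak area, and half-life was calculated from the disappearance.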

Galanin receptor type 2 [2] = target: T1, Galanin receptor type 2 (Homo sapiens, UniProt O43603); assay: Displacement of europium-labeled galanin from human GalR2 expressed in CHO-K1 cells; assay type: cell-based
T1 sequence (O43603 whole entry): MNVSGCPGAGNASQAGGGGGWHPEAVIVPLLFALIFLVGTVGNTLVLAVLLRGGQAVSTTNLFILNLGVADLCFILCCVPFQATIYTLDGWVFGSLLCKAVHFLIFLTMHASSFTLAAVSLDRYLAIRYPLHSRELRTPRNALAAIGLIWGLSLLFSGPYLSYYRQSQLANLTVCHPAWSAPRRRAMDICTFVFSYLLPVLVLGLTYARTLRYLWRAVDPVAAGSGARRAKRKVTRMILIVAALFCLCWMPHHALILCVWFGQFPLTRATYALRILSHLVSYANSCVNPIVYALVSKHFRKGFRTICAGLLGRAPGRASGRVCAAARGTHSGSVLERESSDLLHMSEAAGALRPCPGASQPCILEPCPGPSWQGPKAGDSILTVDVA

Mus musculus [3] = assay: Anticonvulsant activity in CF1 mouse assessed as inhibition of 6 Hz corneal stimulation-induced limbic seizures at 4 mg/kg, ip administered 15 mins before 6 Hz corneal stimulation; assay type: functional, organism-based; parameters: dose 4 mg/kg; settings: Limbic system
Outline: (§1)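 Each analogue given ip at 4 mg/kg to five groups of CF-1 mice (n = 4 per group), one group per time point. Seizure challenge was 6 Hz corneal stimulation (32 mA for 3 s, corneal electrodes) at 15, 30, 60, 120 or 240 min after dosing. A mouse without a limbic seizure (jaw chomping, vibrissae twitching, forelimb clonus, Straub tail) was counted as protected.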

Galanin receptor type 1 = target: T2, Galanin receptor type 1 (Homo sapiens, UniProt P47211); assay: Displacement of europium-labeled galanin from human GalR1 expressed in HEK293 EBNA cells; assay type: cell-based
T2 sequence (P47211 whole entry): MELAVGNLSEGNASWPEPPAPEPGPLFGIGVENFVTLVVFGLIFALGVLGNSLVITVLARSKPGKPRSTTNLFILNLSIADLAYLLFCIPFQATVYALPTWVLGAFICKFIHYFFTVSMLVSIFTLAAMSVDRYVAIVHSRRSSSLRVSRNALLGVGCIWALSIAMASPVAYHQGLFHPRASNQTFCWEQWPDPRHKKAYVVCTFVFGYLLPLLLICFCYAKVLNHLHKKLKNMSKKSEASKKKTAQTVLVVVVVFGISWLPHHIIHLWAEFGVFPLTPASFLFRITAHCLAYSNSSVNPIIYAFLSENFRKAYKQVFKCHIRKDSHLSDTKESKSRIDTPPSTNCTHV

Galanin receptor type 2 [4] = target: T1, Galanin receptor type 2; assay: Binding affinity to human GalR2
Mus musculus [5] = assay: Anticonvulsant activity in CF1 mouse assessed as inhibition of 6 Hz corneal stimulation-induced limbic seizures at 4 mg/kg, ip administered 120 mins before 6 Hz corneal stimulation; assay type: functional, organism-based; parameters: dose 4 mg/kg; settings: Limbic system; outline: as §1
Mus musculus [6] = assay: Anticonvulsant activity in CF1 mouse assessed as inhibition of 6 Hz corneal stimulation-induced limbic seizures at 4 mg/kg, ip administered 60 mins before 6 Hz corneal stimulation; assay type: functional, organism-based; parameters: dose 4 mg/kg; settings: Limbic system; outline: as §1
Mus musculus [7] = assay: Anticonvulsant activity in CF1 mouse assessed as inhibition of 6 Hz corneal stimulation-induced limbic seizures at 4 mg/kg, ip administered 240 mins before 6 Hz corneal stimulation; assay type: functional, organism-based; parameters: dose 4 mg/kg; settings: Limbic system; outline: as §1

SMILES	half-life [1] [h]	Ki (Galanin receptor type 2 [2]) [nM]	Activity (Mus musculus [3])	Ki (Galanin receptor type 1) [nM]	Kd (Galanin receptor type 2 [4]) [nM]	Activity (Mus musculus [5])	Activity (Mus musculus [6])	Activity (Mus musculus [7])
CCCCCCCCCCCCCCCC(=O)NCCCC[C@H](NC(=O)[C@H](CCCCN)NC(=O)[C@H](CCCCN)NC(=O)[C@@H]1CCCN1C(=O)CNC(=O)[C@H](CC(C)C)NC(=O)[C@H](CC(C)C)NC(=O)[C@H](Cc1ccc(O)cc1)NC(=O)CNC(=O)[C@H](C)NC(=O)[C@H](CO)NC(=O)[C@H](CC(N)=O)NC(=O)[C@H](CC(C)C)NC(=O)[C@@H](NC(=O)[C@H](Cc1c[nH]c2ccccc12)NC(=O)CCCCCN)[C@@H](C)O)C(=O)N[C@@H](CCCCN)C(N)=O	> 10	51	Active	21.5	–	–	–	–
Cc1cc(=O)oc2cc(NC(=O)[C@@H](CCCCN)NC(=O)[C@H](CC3CCCCC3)NC(=O)OCC3c4ccccc4-c4ccccc43)ccc12 [GALNON] (Fmoc-[Cha]-[dK]-{AMC})	–	–	–	–	24000	–	–	–
CCCCCCCCCCCCCCCC(=O)NCCCC[C@H](NC(=O)[C@@H]1CCCN1C(=O)CNC(=O)[C@H](CC(C)C)NC(=O)[C@H](CC(C)C)NC(=O)[C@H](Cc1ccc(O)cc1)NC(=O)CNC(=O)[C@H](C)NC(=O)[C@H](CO)NC(=O)[C@H](CC(N)=O)NC(=O)[C@H](CC(C)C)NC(=O)[C@@H](NC(=O)[C@H](Cc1c[nH]c2ccccc12)NC(=O)CNC)[C@@H](C)O)C(=O)N[C@@H](CCCCN)C(=O)N[C@@H](CCCCN)C(=O)N[C@@H](CCCCN)C(N)=O	> 10	108	inactive	25.5	–	inactive	–	–
CCCCCCCCCCCCCCCC(=O)NCCCC[C@H](NC(=O)[C@@H](CCCCN)NC(=O)[C@@H](CCCCN)NC(=O)[C@@H]1CCCN1C(=O)CNC(=O)[C@H](CC(C)C)NC(=O)[C@H](CC(C)C)NC(=O)[C@H](Cc1ccc(O)cc1)NC(=O)CNC(=O)[C@H](C)NC(=O)[C@H](CO)NC(=O)[C@H](CC(N)=O)NC(=O)[C@H](CC(C)C)NC(=O)[C@@H](NC(=O)[C@H](Cc1c[nH]c2ccccc12)NC(=O)CNC)[C@@H](C)O)C(=O)N[C@H](CCCCN)C(N)=O	> 10	–	–	0.9	–	–	–	–
CCCCCCCCCCCCCCCC(=O)NCCCC[C@@H](NC(=O)[C@H](CCCCN)NC(=O)[C@@H](CCCCN)NC(=O)[C@H]1CCCN1C(=O)CNC(=O)[C@H](CC(C)C)NC(=O)[C@H](CC(C)C)NC(=O)[C@H](Cc1ccc(O)cc1)NC(=O)CNC(=O)[C@H](C)NC(=O)[C@H](CO)NC(=O)[C@H](CC(N)=O)NC(=O)[C@H](CC(C)C)NC(=O)[C@@H](NC(=O)[C@H](Cc1c[nH]c2ccccc12)NC(=O)CNC)[C@@H](C)O)C(=O)N[C@@H](CCCCN)C(N)=O	–	–	–	–	–	–	Active	–
COC(=O)[C@H](CCCCN)NC(=O)[C@]1(C)NC(=O)c2nc(oc2C)[C@](C)(C(=O)NC2c3ccccc3-c3ccccc32)NC(=O)c2nc(oc2C)[C@](C)(C(=O)NCC2CCCCC2)NC(=O)c2nc1oc2C [GALMIC TFA]	–	–	–	–	> 100000	–	–	–
CCCCCCCCCCCCCCCC(=O)NCCCC[C@H](NC(=O)[C@H](CCCCN)NC(=O)[C@H](CCCCN)NC(=O)CNC(=O)[C@H](CC(C)C)NC(=O)[C@H](CC(C)C)NC(=O)[C@H](Cc1ccc(O)cc1)NC(=O)CNC(=O)[C@H](C)NC(=O)[C@H](CO)NC(=O)[C@H](CC(N)=O)NC(=O)[C@H](CC(C)C)NC(=O)[C@@H](NC(=O)[C@H](Cc1c[nH]c2ccccc12)NC(=O)CNC)[C@@H](C)O)C(=O)N[C@@H](CCCCN)C(N)=O	5.6	75	–	25.5	–	inactive	–	inactive
CCCCCCCCCCCCCCCC(=O)NCCCC[C@H](NC(=O)[C@H](CCCN=C(N)N)NC(=O)[C@H](CCCN=C(N)N)NC(=O)[C@@H]1CCCN1C(=O)CNC(=O)[C@H](CC(C)C)NC(=O)[C@H](CC(C)C)NC(=O)[C@H](Cc1ccc(O)cc1)NC(=O)CNC(=O)[C@H](C)NC(=O)[C@H](CO)NC(=O)[C@H](CC(N)=O)NC(=O)[C@H](CC(C)C)NC(=O)[C@@H](NC(=O)[C@H](Cc1c[nH]c2ccccc12)NC(=O)CNC)[C@@H](C)O)C(=O)N[C@@H](CCCN=C(N)N)C(N)=O	4.8	65.5	–	3.3	–	–	–	–
CCCCCCCCCCCCCCCC(=O)NCCCC[C@H](NC(=O)[C@H](CCCCN)NC(=O)[C@@H]1CCCN1C(=O)CNC(=O)[C@H](CC(C)C)NC(=O)[C@H](CC(C)C)NC(=O)[C@H](Cc1ccc(O)cc1)NC(=O)CNC(=O)[C@H](C)NC(=O)[C@H](CO)NC(=O)[C@H](CC(N)=O)NC(=O)[C@H](CC(C)C)NC(=O)[C@@H](NC(=O)[C@H](Cc1c[nH]c2ccccc12)NC(=O)CNC)[C@@H](C)O)C(=O)N[C@@H](CCCCN)C(=O)N[C@@H](CCCCN)C(N)=O	8.6	28	–	6	–	inactive	inactive	inactive
CCCCCCCCCCCCCCCC(=O)NCCCC[C@H](NC(=O)[C@H](CCCCN)NC(=O)[C@H](CCCCN)NC(=O)[C@H](CCCCN)NC(=O)[C@@H]1CCCN1C(=O)CNC(=O)[C@H](CC(C)C)NC(=O)[C@H](CC(C)C)NC(=O)[C@H](Cc1ccc(O)cc1)NC(=O)CNC(=O)[C@H](C)NC(=O)[C@H](CO)NC(=O)[C@H](CC(N)=O)NC(=O)[C@H](CC(C)C)NC(=O)[C@@H](NC(=O)[C@H](Cc1c[nH]c2ccccc12)NC(=O)CNC)[C@@H](C)O)C(N)=O	> 10	22	–	1.9	–	inactive	–	inactive
CCCCCCCCCCCCCCCC(=O)NCCCC[C@H](NC(=O)[C@H](CCCCN)NC(=O)[C@H](CCCCN)NC(=O)[C@H](CCCCN)NC(=O)[C@H](CCCCN)NC(=O)[C@H](CC(C)C)NC(=O)[C@H](CC(C)C)NC(=O)[C@H](Cc1ccc(O)cc1)NC(=O)CNC(=O)[C@H](C)NC(=O)[C@H](CO)NC(=O)[C@H](CC(N)=O)NC(=O)[C@H](CC(C)C)NC(=O)[C@@H](NC(=O)[C@H](Cc1c[nH]c2ccccc12)NC(=O)CNC)[C@@H](C)O)C(=O)N[C@@H](CCCCN)C(N)=O (H-[Sar]WTLNSAGYLLKKKKK(Palmitoyl)K-NH2)	8.7	215	–	41.5	–	Active	–	–
CC(C)C[C@H](NC(=O)[C@H](CC(C)C)NC(=O)[C@H](Cc1ccc(O)cc1)NC(=O)CNC(=O)[C@H](C)NC(=O)[C@H](CO)NC(=O)[C@H](CC(N)=O)NC(=O)[C@H](CC(C)C)NC(=O)[C@@H](NC(=O)[C@@H](N)Cc1c[nH]c2ccccc12)[C@@H](C)O)C(=O)O	–	–	–	–	1.8	–	–	–
CCCCCCCCCCCCCCCC(=O)NCCCC[C@H](NC(=O)[C@H](CCCCN)NC(=O)[C@H](CCCCN)NC(=O)[C@@H]1CCCN1C(=O)CNC(=O)[C@H](CC(C)C)NC(=O)[C@H](CC(C)C)NC(=O)[C@H](Cc1ccc(O)cc1)NC(=O)CNC(=O)[C@H](C)NC(=O)[C@H](CO)NC(=O)[C@H](CC(N)=O)NC(=O)[C@H](CC(C)C)NC(=O)[C@@H](NC(=O)[C@@H](N)Cc1c[nH]c2ccccc12)[C@@H](C)O)C(=O)N[C@@H](CCCCN)C(N)=O (H-WTLNSAGYLLGPKKK(Palmitoyl)K-NH2)	> 10	48	–	387	–	–	–	inactive
CCCCCCCCCCCCCCCC(=O)NCCCC[C@H](NC(=O)[C@H](CCCCN)NC(=O)[C@H](CCCCN)NC(=O)[C@@H]1CCCN1C(=O)CNC(=O)[C@H](CC(C)C)NC(=O)[C@H](CC(C)C)NC(=O)[C@H](Cc1ccc(O)cc1)NC(=O)CNC(=O)[C@H](C)NC(=O)[C@H](CO)NC(=O)[C@H](CC(N)=O)NC(=O)[C@H](CC(C)C)NC(=O)[C@@H](NC(=O)[C@H](Cc1c[nH]c2ccccc12)NC(=O)CN)[C@@H](C)O)C(=O)N[C@@H](CCCCN)C(N)=O	> 10	22.5	–	5.3	–	inactive	–	inactive
CCCCCCCCCCCCCCCC(=O)NCCCC[C@H](NC(=O)[C@H](CCCNC(=N)N)NC(=O)[C@H](CCCNC(=N)N)NC(=O)[C@@H]1CCCN1C(=O)CNC(=O)[C@H](CC(C)C)NC(=O)[C@H](CC(C)C)NC(=O)[C@H](Cc1ccc(O)cc1)NC(=O)CNC(=O)[C@H](C)NC(=O)[C@H](CO)NC(=O)[C@H](CC(N)=O)NC(=O)[C@H](CC(C)C)NC(=O)[C@@H](NC(=O)[C@H](Cc1c[nH]c2ccccc12)NC(=O)CNC)[C@@H](C)O)C(=O)N[C@@H](CCCNC(=N)N)C(N)=O	–	–	–	–	–	–	Active	inactive

Source: ChEMBL document CHEMBL1151742, “Design, synthesis, and characterization of high-affinity, systemically-active galanin analogues with potent anticonvulsant activities” (J Med Chem, 2008)
